Test results: ChEMBL document CHEMBL3792366, “Role of disulfide linkage in action of bis(dialkylaminethiocarbonyl)disulfides as potent double-Edged microbicidal spermicide: Design, synthesis and biology” (Eur J Med Chem, 2016)
Converted amounts (≈) assume the structure as drawn.

What was measured:
[1] = Spermicidal activity in human sperms assessed as motility measured within 30 secs by phase contrast microscopy; format: functional, Sperm
Summary of the method: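 Liquefied human semen (0.05 mL) was added to 0.25 mL test solution and vortexed 10 s at low speed. Motile sperm were scored visually under phase contrast in five fields within 30 s; assays in triplicate; MEC = minimum effective concentration.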

[2] = test system: Trichophyton mentagrophytes; test: Antifungal activity against Trichophyton mentagrophytes after 48 hrs by broth microdilution method; format: functional
Summary of the method: (§1)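 NCCLS broth microdilution in RPMI 1640 buffered with MOPS; starting inoculum 1–5 × 10^3 CFU/mL; plates incubated at 35 °C; MIC read after 48 h.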

[3] = test system: Candida parapsilosis; test: Antifungal activity against Candida parapsilosis ATCC 22019 after 48 hrs by broth microdilution method; format: functional; conditions: Lodderomyces parapsilosis, ATCC 22019, 48 h; summary of the method: as §1
[4] = test system: Sporothrix schenckii; test: Antifungal activity against Sporothrix schenckii after 48 hrs by broth microdilution method; format: functional; summary of the method: as §1
[5] = test system: Trichomonas vaginalis; test: Antitrichomonas activity against metronidazole-resistant trophozoite stage of Trichomonas vaginalis ATCC 50143 assessed as cell viability under anaerobic condition after 48 hrs by trypan blue exclusion assay; format: functional; conditions: ATCC 50143, 48 h
Summary of the method: (§2)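 Log-phase T. vaginalis grown in TYM with 10% FCS, vitamin mix and penicillin/streptomycin at 37 °C. Compounds were made as 100 µg/mL DMSO stocks and serially diluted in TYM down to 0.1 µg/mL; DMSO/TYM served as vehicle. Parasites were incubated anaerobically at 37 °C, and viability was checked by trypan blue exclusion from 3 to 48 h. MIC = lowest concentration killing all cells by 48 h; each test was repeated three times.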

[6] = test system: Cryptococcus neoformans; test: Antifungal activity against Cryptococcus neoformans after 48 hrs by broth microdilution method; format: functional; summary of the method: as §1
[7] = test system: Candida albicans; test: Antifungal activity against Candida albicans after 48 hrs by broth microdilution method; format: functional; summary of the method: as §1
[8] = test system: Trichomonas vaginalis; test: Antitrichomonas activity against trophozoite stage of Trichomonas vaginalis clinical isolate assessed as cell viability under anaerobic condition after 48 hrs by trypan blue exclusion assay; format: functional; summary of the method: as §2
[9] = test system: Trichomonas vaginalis; test: Potency index, ratio of metronidazole MIC to compound MIC for metronidazole-resistant trophozoite stage of Trichomonas vaginalis ATCC 50143; format: functional

Compound	MEC [1]	MIC [2]	MIC [3]	MIC [4]	MIC [5]	MIC [6]	MIC [7]	MIC [8]	Ratio [9]
CCCCCCSC(=S)N1CCN(CCCC)CC1	>1%	–	–	–	–	–	–	–	–
N#CCCCN1CCN(C(=S)SCCSC(=S)N2CCN(CCCC#N)CC2)CC1	0.5%	–	–	–	–	–	–	–	–
O=C(c1ccccc1)N1CCN(C(=S)SSC(=S)N2CCN(C(=O)c3ccccc3)CC2)CC1	0.5%	> 94.1 µM	> 94.1 µM	> 94.1 µM	> 188 µM	> 94.1 µM	94.1 µM (≈ 49.9 µg/mL)	> 188 µM	–
CS(=O)(=O)N1CCN(C(=S)SSC(=S)N2CCN(S(C)(=O)=O)CC2)CC1	1%	52.1 µM (≈ 24.9 µg/mL)	> 104 µM	> 104 µM	> 208 µM	> 104 µM	104 µM (≈ 49.8 µg/mL)	> 208 µM	–
CCCSC(=S)N1CCN(CCCC#N)CC1	>1%	–	–	–	–	–	–	–	–
S=C(SSC(=S)N(C1CCCCC1)C1CCCCC1)N(C1CCCCC1)C1CCCCC1	>1%	97.4 µM (≈ 50 µg/mL)	> 97.4 µM	97.4 µM (≈ 50 µg/mL)	> 194 µM	24.3 µM (≈ 12.5 µg/mL)	48.7 µM (≈ 25 µg/mL)	> 194 µM	–
S=C(SSC(=S)N1CCCCC1)N1CCCCC1 [BIS(PIPERIDINYLTHIOCARBONYL)DISULFIDE]	1%	19.4 µM (≈ 6.22 µg/mL)	38.9 µM (≈ 12.5 µg/mL)	38.9 µM (≈ 12.5 µg/mL)	155 µM (≈ 49.7 µg/mL)	2.4 µM (≈ 0.769 µg/mL)	9.7 µM (≈ 3.11 µg/mL)	155 µM (≈ 49.7 µg/mL)	–
CN1CCN(C(=S)SCCSC(=S)N2CCN(C)CC2)CC1	0.5%	–	–	–	–	–	–	–	–
C=CCN1CCN(C(=S)SCCCSC(=S)N2CCN(CC=C)CC2)CC1	0.5%	–	–	–	–	–	–	–	–
CCCCCCCCCCSC(=S)N1CCN(C(=S)SSC(=S)N2CCN(C(=S)SCCCCCCCCCC)CC2)CC1	1%	> 66.2 µM	66.2 µM (≈ 50 µg/mL)	66.2 µM (≈ 50 µg/mL)	> 132 µM	33.1 µM (≈ 25 µg/mL)	66.2 µM (≈ 50 µg/mL)	> 132 µM	–
N#CCCCN1CCN(C(=S)SCSC(=S)N2CCN(CCCC#N)CC2)CC1	0.5%	–	–	–	–	–	–	–	–
S=C(SSC(=S)N1CCCC1)N1CCCC1 [BIS(PYRROLIDINYLTHIOCARBONYL)DISULFIDE]	1%	10.6 µM (≈ 3.1 µg/mL)	21.3 µM (≈ 6.23 µg/mL)	21.3 µM (≈ 6.23 µg/mL)	10.6 µM (≈ 3.1 µg/mL)	2.6 µM (≈ 0.761 µg/mL)	10.6 µM (≈ 3.1 µg/mL)	10.6 µM (≈ 3.1 µg/mL)	16
COc1ccccc1N1CCN(C(=S)SSC(=S)N2CCN(c3ccccc3OC)CC2)CC1	1%	93.4 µM (≈ 50 µg/mL)	> 93.4 µM	46.7 µM (≈ 25 µg/mL)	> 186 µM	23.3 µM (≈ 12.5 µg/mL)	46.7 µM (≈ 25 µg/mL)	> 186 µM	–
CCCCN1CCN(C(=S)SCSC(=S)N2CCN(CCCC)CC2)CC1	0.5%	–	–	–	–	–	–	–	–
C=CCN1CCN(C(=S)SCCSC(=S)N2CCN(CC=C)CC2)CC1	0.5%	–	–	–	–	–	–	–	–
CCCCCCCCSC(=S)N1CCN(C(=S)SSC(=S)N2CCN(C(=S)SCCCCCCCC)CC2)CC1	1%	> 71.5 µM	> 71.5 µM	35.7 µM (≈ 25 µg/mL)	> 143 µM	35.7 µM (≈ 25 µg/mL)	35.7 µM (≈ 25 µg/mL)	89.4 µM (≈ 62.5 µg/mL)	–
CCCCN1CCN(C(=S)SCCSC(=S)N2CCN(CCCC)CC2)CC1	0.5%	–	–	–	–	–	–	–	–
S=C(SSC(=S)N1CCCCCC1)N1CCCCCC1	>1%	17.9 µM (≈ 6.24 µg/mL)	143 µM (≈ 49.9 µg/mL)	17.9 µM (≈ 6.24 µg/mL)	35.8 µM (≈ 12.5 µg/mL)	4.4 µM (≈ 1.53 µg/mL)	8.9 µM (≈ 3.1 µg/mL)	286 µM (≈ 99.7 µg/mL)	4
CCCCCCCCN1CCN(C(=S)SSC(=S)N2CCN(CCCCCCCC)CC2)CC1	0.1%	91.4 µM (≈ 50 µg/mL)	91.4 µM (≈ 50 µg/mL)	91.4 µM (≈ 50 µg/mL)	182 µM (≈ 99.6 µg/mL)	91.4 µM (≈ 50 µg/mL)	91.4 µM (≈ 50 µg/mL)	182 µM (≈ 99.6 µg/mL)	–
S=C(SCCN1CCOCC1)N1CCN(C(=S)SSC(=S)N2CCN(C(=S)SCCN3CCOCC3)CC2)CC1	0.5%	> 71.3 µM	> 71.3 µM	> 71.3 µM	> 142 µM	> 71.3 µM	> 71.3 µM	> 142 µM	–
S=C(SSC(=S)N1CCOCC1)N1CCOCC1	0.1%	38.4 µM (≈ 12.5 µg/mL)	76.9 µM (≈ 25 µg/mL)	76.9 µM (≈ 25 µg/mL)	9.6 µM (≈ 3.12 µg/mL)	38.4 µM (≈ 12.5 µg/mL)	76.9 µM (≈ 25 µg/mL)	9.6 µM (≈ 3.12 µg/mL)	16
CCCCCCCCCCCCCCCCN1CCN(C(=S)SSC(=S)N2CCN(CCCCCCCCCCCCCCCC)CC2)CC1	1%	16.2 µM (≈ 12.5 µg/mL)	> 64.8 µM	16.2 µM (≈ 12.5 µg/mL)	> 129 µM	64.8 µM (≈ 50 µg/mL)	64.8 µM (≈ 50 µg/mL)	> 129 µM	–
Cc1ccc(S(=O)(=O)N2CCN(C(=S)SSC(=S)N3CCN(S(=O)(=O)c4ccc(C)cc4)CC3)CC2)cc1	>1%	76.5 µM (≈ 48.3 µg/mL)	> 76.5 µM	76.5 µM (≈ 48.3 µg/mL)	> 153 µM	> 76.5 µM	> 76.5 µM	> 153 µM	–

Compound	MEC [1]	MIC [2]	MIC [3]	MIC [4]	MIC [5]	MIC [6]	MIC [7]	MIC [8]	Ratio [9]
S=C(SSC(=S)N1CCN(c2ccccn2)CC1)N1CCN(c2ccccn2)CC1	1%	52.4 µM (≈ 25 µg/mL)	> 104 µM	104 µM (≈ 49.6 µg/mL)	> 209 µM	104 µM (≈ 49.6 µg/mL)	> 104 µM	> 209 µM	–
CN1CCN(C(=S)SCSC(=S)N2CCN(C)CC2)CC1	0.5%	–	–	–	–	–	–	–	–
Fc1ccc(N2CCN(C(=S)SSC(=S)N3CCN(c4ccc(F)cc4)CC3)CC2)cc1	>1%	97.8 µM (≈ 49.9 µg/mL)	> 97.8 µM	97.8 µM (≈ 49.9 µg/mL)	> 195 µM	> 97.8 µM	97.8 µM (≈ 49.9 µg/mL)	> 195 µM	–
S=C(SCCN1CCCCC1)N1CCN(C(=S)SSC(=S)N2CCN(C(=S)SCCN3CCCCC3)CC2)CC1	0.5%	> 71.7 µM	> 71.7 µM	> 71.7 µM	> 143 µM	> 71.7 µM	> 71.7 µM	> 143 µM	–
OC(Cn1cncn1)(Cn1cncn1)c1ccc(F)cc1F [FLUCONAZOLE]	–	0.39 µM (≈ 0.119 µg/mL)	0.39 µM (≈ 0.119 µg/mL)	0.39 µM (≈ 0.119 µg/mL)	–	0.19 µM (≈ 0.0582 µg/mL)	0.39 µM (≈ 0.119 µg/mL)	–	–
C=CCN1CCN(C(=S)SCSC(=S)N2CCN(CC=C)CC2)CC1	1%	–	–	–	–	–	–	–	–
CCCCSC(=S)N1CCN(C(=S)SSC(=S)N2CCN(C(=S)SCCCC)CC2)CC1	>1%	42.5 µM (≈ 24.9 µg/mL)	42.5 µM (≈ 24.9 µg/mL)	85.1 µM (≈ 50 µg/mL)	> 170 µM	85.1 µM (≈ 50 µg/mL)	> 85.1 µM	> 170 µM	–
N#CCCCN1CCN(C(=S)SCCCSC(=S)N2CCN(CCCC#N)CC2)CC1	0.5%	–	–	–	–	–	–	–	–
CC(C)(C)OC(=O)N1CCN(C(=S)SSC(=S)N2CCN(C(=O)OC(C)(C)C)CC2)CC1	>1%	> 91.7 µM	> 91.7 µM	> 91.7 µM	> 183 µM	> 91.7 µM	> 91.7 µM	> 183 µM	–
C=CCN1CCN(C(=S)SCCC)CC1	>1%	–	–	–	–	–	–	–	–
S=C(SSC(=S)N1CCN(C23CC4CC(CC(C4)C2)C3)CC1)N1CCN(C23CC4CC(CC(C4)C2)C3)CC1	1%	84.6 µM (≈ 50 µg/mL)	84.6 µM (≈ 50 µg/mL)	84.6 µM (≈ 50 µg/mL)	> 169 µM	84.6 µM (≈ 50 µg/mL)	84.6 µM (≈ 50 µg/mL)	> 169 µM	–
O=[N+]([O-])c1ccc(N2CCN(C(=S)SSC(=S)N3CCN(c4ccc([N+](=O)[O-])cc4C(F)(F)F)CC3)CC2)c(C(F)(F)F)c1	0.1%	71.3 µM (≈ 50 µg/mL)	> 71.3 µM	> 71.3 µM	> 142 µM	> 71.3 µM	35.6 µM (≈ 24.9 µg/mL)	> 142 µM	–
C=CCN1CCN(C(=S)SCCCCCC)CC1	>1%	–	–	–	–	–	–	–	–
CCCCN1CCN(C(=S)SCCCSC(=S)N2CCN(CCCC)CC2)CC1	0.5%	–	–	–	–	–	–	–	–
CCCCCCCSC(=S)N1CCN(C(=S)SSC(=S)N2CCN(C(=S)SCCCCCCC)CC2)CC1	>1%	> 74.5 µM	74.5 µM (≈ 50 µg/mL)	74.5 µM (≈ 50 µg/mL)	> 149 µM	74.5 µM (≈ 50 µg/mL)	> 74.5 µM	> 149 µM	–
CC(C)COC(=O)N1CCN(C(=S)SSC(=S)N2CCN(C(=O)OCC(C)C)CC2)CC1	>1%	95.6 µM (≈ 50 µg/mL)	> 95.6 µM	> 95.6 µM	> 191 µM	> 95.6 µM	95.6 µM (≈ 50 µg/mL)	> 191 µM	–
CCCCCCSC(=S)N1CCN(C(=S)SSC(=S)N2CCN(C(=S)SCCCCCC)CC2)CC1	1%	> 77.7 µM	77.7 µM (≈ 50 µg/mL)	77.7 µM (≈ 50 µg/mL)	> 155 µM	38.8 µM (≈ 25 µg/mL)	77.7 µM (≈ 50 µg/mL)	> 155 µM	–
S=C(SSC(=S)N1CCN(c2ncccn2)CC1)N1CCN(c2ncccn2)CC1	1%	104 µM (≈ 49.8 µg/mL)	> 104 µM	104 µM (≈ 49.8 µg/mL)	> 208 µM	104 µM (≈ 49.8 µg/mL)	> 104 µM	104 µM (≈ 49.8 µg/mL)	–
CN1CCN(C(=S)SCCCSC(=S)N2CCN(C)CC2)CC1	0.5%	–	–	–	–	–	–	–	–
CCCCN1CCN(C(=S)SCCC)CC1	>1%	–	–	–	–	–	–	–	–
CCCCCCSC(=S)N1CCN(CCCC#N)CC1	>1%	–	–	–	–	–	–	–	–
S=C(SCc1ccccc1)N1CCN(C(=S)SSC(=S)N2CCN(C(=S)SCc3ccccc3)CC2)CC1	>1%	> 76.3 µM	> 76.3 µM	> 76.3 µM	95.4 µM (≈ 62.5 µg/mL)	> 76.3 µM	> 76.3 µM	95.4 µM (≈ 62.5 µg/mL)	–
